This is an account of results in paper PMC7141409 (Journal of biomolecular NMR, 2019).

The test system of data set [1] is E3 ubiquitin ligase SCF^TIR1. Particulars: rice strain with OsIAA11 P106L; cited from earlier work.
The subject of data set [2] is rice. Particulars: rice strain with OsIAA11 P106L; cited from earlier work.
For data set [3] the following is noted: Succinyl-Ala-Ala-Pro-Phe-NH-Mec; cited from earlier work.
For data set [4], the system named is ^15N-OsIAA11^72−125 (W104-P105 peptide bond). Nature of the data set: Nzz-exchange: catalyzed cis-trans exchange of W104-P105. The class given is biochemical, rice. In short, it runs like this: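 15N-labeled OsIAA11 72–125 substrate (800μM) with 16μM enzyme (LRT2 mutant or homolog) in NMR buffer (50mM KCl, 20mM KPO4, 3mM TCEP, 5mM NaN3, 0.1% protease inhibitor cocktail, pH=6.67). Protein concentrations were set by A280 using theoretical extinction coefficients. Nzz-exchange spectra were processed to give the observed cis-trans exchange rate (kexobs) of the W104-P105 bond with uncertainties.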

B1: OsIAA11 P106L: OsIAA11 P106L mutation (directly adjacent to the W104-P105 peptide bond) (protein, UniProt Q75GK0 1-233, looked up, variant P106L)
Auxin-responsive protein IAA11: MAGLGFDETELRLGLPGAGELAARSSGKRGFAETIDLKLKLQPAAPAAVSGEEGAQEDKEDADAAAAAADEKMSMKRSASQSSVVTAEPDPDKPRAPKAQVVGWPLVRSFRKNVLAEKCKAAALVKVSMDGAPYLRKIDVAMYKSYPELSMAFQNMFTSFTIGKCGSHQQLKESNKLRDDLEYVPTYEDKDGDWMLVGDVPWEMFVESCKRLRIMKGSEAIGLAPRAVEKCKS
Consider B1, for which the “Proteasomal degradation” value in data set [1] is on record as “evades proteasomal degradation”. In data set [2], the “Lateral root development” value is recorded as “no induction of lateral root development”.

B2: PPIB: petidyl-prolyl isomerase B from E. coli (Uniprot entry P23869) (protein, UniProt P23869 1-164, looked up)
Peptidyl-prolyl cis-trans …: MVTFHTNHGDIVIKTFDDKAPETVKNFLDYCREGFYNNTIFHRVINGFMIQGGGFEPGMKQKATKEPIKNEANNGLKNTRGTLAMARTQAPHSATAQFFINVVDNDFLNFSGESLQGWGYCVFAEVVDGMDVVDKIKGVATGRSGMHQDVPKEDVIIESVTVSE
B2: the “kcat/Km relative to hCypA” value in data set [3] is listed as “more than an order of magnitude higher kcat/Km than hCypA”. The “Nzz exchange crosspeaks / activity” value in data set [4] (16μM enzyme, 800μM OsIAA11^72–125) is on record as “clear exchange crosspeaks”. In data set [4] (1H-15N Nzz exchange, 16μM enzyme, 800μM OsIAA11^72–125, NMR buffer pH=6.67), this molecule returned a Nzz-measured kexobs of 0.37 ± 0.04 s⁻¹. The “Activity relative to WT LRT2 on OsIAA11” value in data set [4] (Nzz, % of WT LRT2 activity) worked out at 60%.
